Assay outcomes (PubChem)
Calb biofilm kill: mixture kills Candida albicans biofilm cells; AID 1242; C. albicans biofilm persisters + clotrimazole, fluorescence viability; primary screen in compound mixtures of four per well; 0.02% of 120,000 active; inhibition, % at 7.6 µM;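 active means inhibition above 30.3% in the primary screen of four-compound pools, then above 30% when the compound was retested; inconclusive means passed the primary limit but could not be retested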;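 further: compounds exposed to preformed 24 h biofilms for 48 h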
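Assay system: C. albicans biofilms / Medium: RPMI/MOPS medium, pH 7.0 / Schedule: biofilm formation 24 h, compound exposure 48 h, 37 °C / Measured by: Alamar Blue fluorescence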
TRPN1 ag: zebrafish TRPN1 (NompC) channel agonism. 0.18% of 220,000 active. HEK293 zebrafish TRPN1-YFP, Fluo-8 calcium fluorescence; 100% = response to 87 µM carbachol. AID 1424. activation, % at 3 µM;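 active means activation above its plate's cutoff, the mean activation of test wells on that plate plus 3 SD, cut at about 19% in these data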
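Assay system: Zebrafish TRPN1-YFP in HEK293 cells | Incubation: Dye loading 1 h at 37 °C, then 30 min room temperature | Measured by: Kinetic Fluo-8 fluorescence, ex 470-495, em 515-575 nm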
TRPML3 ag: activates the human TRPML3 channel; activation, % at 3 µM; Q8TDD5; 0.29% of 220,000 active; HEK293 TRPML3-YFP, Fluo-8 calcium fluorescence; 100% = the carbachol control signal;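 active means activation above its plate's cutoff, the mean activation of the plate's test wells plus 3 SD, cut at about 12% in these data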
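Test system: HEK293 cells stably carrying human TRPML3-YFP; Doses: single dose, 3 µM final nominal compound, 0.3% DMSO final; Schedule: dye loading 1 h 37 °C then 30 min ambient, 125 s read; Technique: Fluo-8 calcium fluorescence; Benchmarks: high control carbachol 87 µM, low control DMSO.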
ABCG2 block: inhibitors of human ABCG2 transporter, ABCB1 counter-screen. Q9UNQ0. IgMXP3 cells, JC-1 efflux, flow cytometry. 0.1% of 190,000 active. inhibition, % at 6.6 µM;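 active means inhibition above 80%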
Target sequence (Q9UNQ0 whole entry, looked up): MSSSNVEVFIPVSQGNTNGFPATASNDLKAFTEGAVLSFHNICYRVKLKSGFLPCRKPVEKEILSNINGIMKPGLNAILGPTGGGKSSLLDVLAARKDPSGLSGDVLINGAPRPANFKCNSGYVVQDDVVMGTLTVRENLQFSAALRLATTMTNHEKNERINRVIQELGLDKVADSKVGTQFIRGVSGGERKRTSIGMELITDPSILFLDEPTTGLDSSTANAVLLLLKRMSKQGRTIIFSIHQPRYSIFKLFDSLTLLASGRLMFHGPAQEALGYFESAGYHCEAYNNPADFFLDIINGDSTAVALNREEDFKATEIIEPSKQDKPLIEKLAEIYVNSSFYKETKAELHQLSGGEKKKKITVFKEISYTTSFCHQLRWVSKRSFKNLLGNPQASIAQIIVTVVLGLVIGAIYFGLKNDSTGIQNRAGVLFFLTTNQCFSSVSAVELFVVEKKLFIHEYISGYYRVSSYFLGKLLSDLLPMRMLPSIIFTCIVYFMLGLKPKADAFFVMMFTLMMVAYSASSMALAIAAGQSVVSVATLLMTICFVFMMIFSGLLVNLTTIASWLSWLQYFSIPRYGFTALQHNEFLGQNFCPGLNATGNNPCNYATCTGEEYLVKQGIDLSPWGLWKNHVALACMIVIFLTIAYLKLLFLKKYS
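material = IgMXP3 (ABCG2) plus far-red-tagged CCRF-Adr (ABCB1) cells | amount = 3 million cells/mL, equal mix of both lines | also added = JC-1 transporter substrate | dosing = one concentration, 6.6 µM final | schedule = 10 min at 25 °C | measured by = flow cytometric JC-1 green MFI at 530 nm | read-out basis = percent efflux inhibition, scaled nicardipine 100% to DMSO 0%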
ROMK primary: modulators of human ROMK potassium channel | Tet-inducible ROMK, thallium flux fluorescence; actives lie on both sides | B-score at 10 µM | 2% of 130,000 active | AID 1918;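 active means signal ratio slope over the read window, or its plate-corrected B-score, at least 3 SD from the plate mean, either direction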;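 further: B-score of the F/F0 ratio slope over 7 to 12 s after thallium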
ABCB1 block: blocks JC-1 efflux by human ABCB1 transporter; P08183; CCRF-Adr cells, flow cytometry; inhibition, % at 6.6 µM; 0.067% of 190,000 active; in the data active means inhibition above about 40%;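 further: higher value means more JC-1 retained so stronger ABCB1 efflux block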
ROMK retest: confirmation of human ROMK potassium channel modulators. shares compounds with ROMK primary. ROMK thallium flux, fluorescence ratio; hits give low values. normalized thallium flux (F/F0 slope) at 10 µM. 54% of 3,000 active;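 active means Flux at 10 µM at least 3 SD below or above vehicle control mean in one or both replicates; inconclusive means no clear call, values can overlap the other calls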
Numbers stand for hits; i = inactive; ? = inconclusive; nt = no result shown. Only a selection was taken, and hits are over-represented in it overall.

SMILES	Calb biofilm kill	TRPN1 ag	TRPML3 ag	ABCG2 block	ROMK primary	ABCB1 block	ROMK retest
CC(C)(C)c1cnnn1-c1ccc(C(=O)CCl)cc1	nt	i	i	i	nt	i	0.0537
CC(Oc1ccccc1)C(=O)Nc1ccc(C(N)=O)cc1 (centres undefined)	nt	i	i	i	i	i	nt
O=C(O)CCc1ncc(C(F)(F)F)cc1Cl	nt	i	i	i	nt	i	nt
N#Cc1nc(-c2cccs2)oc1NCc1ccccc1	nt	i	i	i	-3.6	i	0.054
O=C(N/N=C/c1ccc(-c2ccc(Br)cc2)o1)c1ccc2c(c1)OCO2	i	i	i	i	2	i	i
O=C(CSc1c2c(nc3cc(Cl)ccc13)CCCC2)NCCCN1CCOCC1	i	i	i	i	-1.8	i	i
O=C(c1ccc2c(c1)N(Cc1ccccc1)C(=O)c1ccccc1S2)N1CCCC1	nt	i	i	i	nt	i	0.061
CCOC(=O)C1(CCOC)CCN(Cc2ccc(C3CCCCO3)s2)CC1 (centres undefined)	i	i	i	i	i	i	nt
O=C(Nc1ccc(-c2nc3cc(NC(=O)c4cccs4)ccc3o2)cc1)c1cccs1	nt	i	i	i	nt	i	nt
Cc1ccc(N2C(=S)NC3c4ccccc4OC2(C)C3C(=O)N(C)C)cc1 (centres undefined)	i	i	i	i	i	i	nt
COC(=O)c1nnn(-c2nc(N(C)C)nc(N(C)C)n2)c1C	i	i	i	i	i	i	nt
CC(C)NC(=O)C1(O)c2ccccc2NC(=O)N1c1ccc(Cl)c(Cl)c1 (centres undefined)	nt	i	i	i	nt	i	?
O=C(O)CC(NNC(=O)c1ccccc1)C(=O)Nc1ccc([N+](=O)[O-])cc1 (centres undefined)	i	i	i	nt	i	nt	nt
Fc1ccc(C2=CC(c3ccco3)n3ncnc3N2)cc1 (centres undefined)	i	i	i	i	-3.14	nt	0.0532
N=c1n(CCN2CCCCC2)c2ccccc2n1CC(O)c1cccc(Br)c1 (centres undefined)	nt	i	i	i	nt	i	nt
CN1CCN(CCNC(=O)c2cn(Cc3ccccc3F)nn2)CC1	i	i	i	i	i	i	nt
CC(C)CC(=O)NC(=S)Nc1ccccc1N1CCCC1	i	i	i	nt	nt	nt	nt
CCOc1ccc(-c2[nH]ncc2-c2ccc(OC)c(OC)c2)c(O)c1	nt	i	i	i	3.7	i	0.099
N#C/C(=C\c1ccc(F)cc1)c1n[nH]c(Cn2cncn2)n1	nt	i	i	i	i	i	nt
O=C(O)CCS(=O)(=O)c1nc(-c2cccs2)cc(C(F)(F)F)n1	nt	i	i	i	i	i	nt
N#C/C(=C\c1cccc(Cl)c1)c1n[nH]c(Cn2cncn2)n1	nt	i	i	i	-2.59	i	0.053
Cc1cccc(CN2CCC(CNC(=O)CSc3cc(=O)n(C)c4cc(Cl)ccc34)CC2)c1	i	i	i	nt	nt	nt	nt
CC(=O)N=c1c(C#N)cc2c(=O)n3cccc(C)c3nc2n1CCCOC(C)C	i	i	i	nt	nt	nt	nt
CCCCCCCCCCCC(=O)NC(Cc1ccc(OC)c([N+](=O)[O-])c1)C(=O)O (centres undefined)	i	i	i	nt	4.53	nt	?
CCc1nnc(NC(=O)C2CCN(c3nc(C)cc(C)n3)CC2)s1	nt	i	i	i	2.17	i	i
SMILES	Calb biofilm kill	TRPN1 ag	TRPML3 ag	ABCG2 block	ROMK primary	ABCB1 block	ROMK retest
O=C(CNC(=O)c1cccs1)N/N=C/c1ccco1	i	i	i	i	3.44	i	0.0669
c1ccc2c(N3CCCCCC3)nc(-c3ccncc3)nc2c1	nt	i	i	i	-2.8	i	?
O=C(O)c1ccn2c(C(=O)c3ccccc3)c(-c3ccccc3)cc2c1	i	i	i	nt	nt	nt	nt
Cc1cccc(N/C(N)=N/c2nc(C)cc(=O)[nH]2)c1	i	i	i	i	nt	i	nt
CC(C)(C)c1ccc(NC(=S)NCc2cccnc2)cc1	i	i	i	nt	-1.5	nt	i
Cn1c(=O)c2c(SCC(=O)N3CCCc4ccccc43)nc(CC(C)(C)C)nc2n(C)c1=O	nt	i	i	i	nt	i	nt
CCCn1c(=N)n(CCOc2ccc(OC)cc2)c2ccccc21	nt	i	i	i	nt	i	nt
COc1ccc(-n2c(Cc3ccccc3)nnc2SCc2ccc([N+](=O)[O-])cc2)cc1	i	i	i	i	-2.3	i	0.06
COc1ccc(CNC(=O)CSc2nc3cccnc3s2)cc1	i	i	i	nt	nt	nt	nt
Cc1cccc(C)c1NC(=O)c1ccc(-c2ccc(Cl)cc2Cl)o1	nt	i	i	i	-2.93	i	0.052
CCOC(=O)c1cc[n+](CC(=O)c2ccc(F)cc2)cc1	i	i	i	i	nt	i	nt
OC(C#CCCN1CCCCC1)(c1ccccc1)C1CCCCC1 (centres undefined)	i	i	i	nt	nt	nt	0.0625
COC(=O)c1[nH]c2ccc(Cl)cc2c1NC(=O)C1CC1	nt	i	i	i	nt	i	i
O=C1N/C(=C\c2ccc(O)cc2)C(O)=C1C=NCc1ccccc1	i	i	i	i	2.13	i	i
CC(=O)Oc1ccc2c(c1)O/C(=C\c1ccncc1)C2=O	i	i	i	nt	nt	nt	nt
CSCCC(N=C(NS(=O)(=O)c1ccccc1)c1ccccc1)C(=O)O (centres undefined)	i	i	i	nt	nt	nt	nt
NC(=O)c1ccccc1NC(=O)CCc1ccccc1	nt	i	i	i	nt	i	i
N#C/C(=C\c1cccc([N+](=O)[O-])c1)c1ccccn1	i	i	i	i	-3.6	i	0.046
Cc1ccc(-n2nnnc2SCC(=O)Nc2sc(C)c(C)c2C#N)cc1C	nt	i	i	i	nt	i	i
CN(Cc1nc(Cc2cccc(C(F)(F)F)c2)no1)C1CC(C)(C)NC(C)(C)C1	i	i	i	i	i	i	nt
O=C(Nc1ccccc1)Nc1ccccc1C(=O)NCCCN1CCOCC1	i	i	i	nt	nt	nt	nt
O=c1c2ccccc2c(-c2ccccc2)nn1-c1cc(Cl)cc(Cl)c1	i	i	i	nt	nt	nt	i
COc1cc(C(=O)Nc2cccc3cccnc23)cc(OC)c1OC	nt	i	i	i	nt	i	nt
COc1ccc(-n2cccc2/C=C/[N+](=O)[O-])cc1	i	i	i	i	-5.55	i	0.0412
COc1cc(C(=O)NNC(=S)NC(=O)/C=C/c2ccccc2)cc(OC)c1OC	i	i	i	nt	nt	nt	nt
O=C(CC1Nc2c3ccccc3nc(=S)n2C1=O)NC1CCCCC1 (centres undefined)	i	i	i	i	i	i	nt
COCCCn1c(=NC(=O)c2ccncc2)c(C#N)cc2c(=O)n3cccc(C)c3nc21	nt	i	i	i	nt	i	0.06
Cc1ccc(N2C(=O)[C@@H]3[C@H](C2=O)[C@H]2C=C(C(=O)c4ccccc4)C=CN2[C@@H]3C(=O)c2ccc(Cl)cc2)cc1	i	i	i	i	nt	i	i
